Reference: ChEMBL document CHEMBL2412970, “Synthesis and anticancer activity of 2,4-disubstituted furo[3,2-b]indole derivatives” (Eur J Med Chem, 2013)
Activity calls are given as the source filed them. No cut-off for these calls is given here.

Experiments:
[1] = system: UO-31; assay: Cytotoxicity against human UO31 cells after 48 hrs by sulforhodamine B assay; type: functional; conditions: UO-31, 48 h
[2] = system: SNB-75; assay: Cytotoxicity against human SNB75 cells after 48 hrs by sulforhodamine B assay; type: functional; conditions: SNB-75, 48 h
[3] = system: A498; assay: Cell cycle arrest in human A498 cells assessed as accumulation at sub-G1 phase at 0.5 uM after 36 hrs by propidium iodide staining-based flow cytometry (reference value: 0.10 +/- 0.07%); type: functional
[4] = Cytotoxicity against human Hep3B cells after 48 hrs by MTT assay; type: functional, cell-based, Hep 3B2
[5] = system: A498; assay: Induction of apoptosis in human A498 cells assessed as caspase-9 activation at 0.5 uM after 24 hrs by Western blotting analysis; type: functional, cell-based
Outline: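 A498 cells exposed for 6, 12, 24, 36 or 48 h, then washed in PBS and lysed. Lysates were held on ice for 30 min and spun at 12 000g for 20 min. Supernatant protein was measured by Bradford assay, run on 10% SDS-PAGE and transferred to nitrocellulose. Blots were probed for AIF, Endo G, Apaf-1, cytochrome c, caspase 9 and caspase 3, with β-actin as loading control; n = 3 independent experiments.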

[6] = system: SF-295; assay: Cytotoxicity against human SF295 cells after 48 hrs by sulforhodamine B assay; type: functional; conditions: SF-295, 48 h
[7] = system: NCI-H522; assay: Cytotoxicity against human NCI-H522 cells after 48 hrs by sulforhodamine B assay; type: functional; conditions: NCI-H522, 48 h
[8] = system: A498; assay: Induction of apoptosis in human A498 cells assessed as reduction in mitochondrial membrane potential at 0.5 uM after 12 to 48 hrs by JC-1 staining-based flow cytometry; type: functional, cell-based
Outline: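 A498 cells at 1 × 10⁶ cells/mL, untreated or treated for 12–48 h, were stained with JC-1 working solution for 10–15 min and analysed by flow cytometry. High-potential cells show intense red JC-1 aggregate fluorescence; loss of potential is scored as the population with reduced red fluorescence.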

[9] = system: Malme-3M; assay: Cytotoxicity against human MALME-3M cells after 48 hrs by sulforhodamine B assay; type: functional
[10] = system: SK-MEL-28; assay: Cytotoxicity against human SK-MEL-28 cells after 48 hrs by sulforhodamine B assay; type: functional; conditions: SK-MEL-28, 48 h
[11] = system: HT-29; assay: Cytotoxicity against human HT-29 cells after 48 hrs by sulforhodamine B assay; type: functional; conditions: HT-29, 48 h
[12] = system: A498; assay: Induction of apoptosis in human A498 cells assessed as late apoptotic cells at 0.5 uM after 36 hrs by AnnexinV/FITC-propidium iodide staining-based flow cytometry (reference value: 9.6%); type: functional
Outline: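 Flow cytometry with annexin V-FITC/PI double labeling of A498 cells treated for 12, 24, 36 or 48 h; untreated cells served as the 0 h control. Stained in binding buffer for 15 min at room temperature in the dark, with more binding buffer added just before analysis. Annexin V+/PI− (Q4) counted as early apoptotic and annexin V+/PI+ (Q2) as late apoptotic.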

[13] = system: A498; assay: Induction of apoptosis in human A498 cells assessed as early apoptotic cells at 0.5 uM after 24 hrs by AnnexinV/FITC-propidium iodide staining-based flow cytometry (reference value: 3.9%); type: functional
[14] = system: NCI-H23; assay: Cytotoxicity against human NCI-H23 cells after 48 hrs by sulforhodamine B assay; type: functional; conditions: NCI-H23, 48 h
[15] = system: HL-60; assay: Cytotoxicity against human HL60 cells after 48 hrs by MTT assay; type: functional, cell-based; conditions: HL-60, 48 h
Outline: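 Cells were treated with a range of concentrations for 48 h. Viability was read by MTT: formazan was dissolved in DMSO and absorbance read at 570 nm. Untreated or 0.1% DMSO cells served as control. Data are mean from three independent experiments. HL-60, H460 and COLO 205 were kept in RPMI-1640 with 10% FBS and penicillin/streptomycin.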

[16] = system: KM12; assay: Cytotoxicity against human KM12 cells after 48 hrs by sulforhodamine B assay; type: functional; conditions: KM12, 48 h
[17] = system: A498; assay: Induction of cell cycle arrest at G2/M phase in human A498 cells assessed as increase in cyclin B1 expression at 0.5 uM after 6 hrs by Western blotting analysis; type: functional, cell-based
Outline: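 A498 cells exposed to 0.5 µM for 6, 12, 24, 36 or 48 h, then lysed on ice 30 min and spun 12 000g 20 min. Protein measured by Bradford; 20 µg per lane run on 10% SDS-PAGE, transferred to nitrocellulose, probed for cyclin B1 and CDK1, β-actin as loading control; n = 3 independent experiments.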

[18] = system: A498; assay: Induction of apoptosis in human A498 cells assessed as early apoptotic cells at 0.5 uM after 12 hrs by AnnexinV/FITC-propidium iodide staining-based flow cytometry (reference value: 3.9%); type: functional
[19] = read-out: pLC50 (the source's name) (converted)

Molecule OCc1ccc(Cn2c3ccccc3c3oc(CO)cc32)o1 has a GI50 [1] of 50.1 µM, a CC50 [1, 19] greater than 100 µM and a TGI ([1]; read-out: pTGI) greater than 100 µM. The GI50 [2] was 46.8 µM, the CC50 [2, 19] was greater than 100 µM and the TGI ([2]; read-out: pTGI) was greater than 100 µM. The Activity [3] was 3.16%, the IC50 [4] was greater than 50 µM and the Activity [5] was “Active”. For the same molecule, the GI50 [6] was 26.9 µM, the CC50 [6, 19] was greater than 100 µM and the TGI ([6]; read-out: pTGI) was greater than 100 µM. For the same molecule, the GI50 [7] was 39.8 µM, the CC50 [7, 19] was greater than 100 µM and the TGI ([7]; read-out: pTGI) was greater than 100 µM. The Activity [8] was “Active”, the GI50 [9] was greater than 100 µM and the CC50 [9, 19] was greater than 100 µM. The TGI ([9]; read-out: pTGI) was greater than 100 µM, the GI50 [10] was greater than 100 µM and the CC50 [10, 19] was greater than 100 µM. The TGI ([10]; read-out: pTGI) was greater than 100 µM, the GI50 [11] was 41.7 µM and the CC50 [11, 19] was greater than 100 µM. For the same molecule, the TGI ([11]; read-out: pTGI) was greater than 100 µM, the Activity [12] was 20.3% and the Activity [13] was 12.7%. For the same molecule, the GI50 [14] was greater than 100 µM, the CC50 [14, 19] was greater than 100 µM and the TGI ([14]; read-out: pTGI) was greater than 100 µM. For the same molecule, the IC50 [15] was greater than 50 µM, the GI50 [16] was greater than 100 µM and the CC50 [16, 19] was greater than 100 µM. For the same molecule, the TGI ([16]; read-out: pTGI) was greater than 100 µM, the Activity [17] was “Active” and the Activity [18] was 5%.
